The results in this text go back to ChEMBL document CHEMBL1817567, “Design of benzimidazole- and benzoxazole-2-thione derivatives as inhibitors of bacterial hyaluronan lyase” (Eur J Med Chem, 2011).

Data set [1] is described as follows: Inhibition of Streptococcus agalactiae hyaluronidase.
Data set [2] concerns the target T1, Hyaluronidase (Bos taurus) (UniProt Q8SQG8+Q5E985). Nature of the data set: Inhibition of bovine testes hyaluronidase at 4200 uM after 30 mins at pH 5 by turbidimetric analysis. It is filed as protein assay.
Data set [3] concerns the target T1, Hyaluronidase (Bos taurus). Nature of the data set: Inhibition of bovine testes hyaluronidase at 130 uM after 30 mins at pH 5 by turbidimetric analysis. It is filed as protein assay.
Data set [4] has as its target T1, Hyaluronidase (Bos taurus). Nature of the data set: Inhibition of bovine testes hyaluronidase at 49 uM after 30 mins at pH 5 by turbidimetric analysis. It is filed as protein assay.
Data set [5] concerns the target T1, Hyaluronidase (Bos taurus). Nature of the data set: Inhibition of bovine testes hyaluronidase at 460 uM after 30 mins at pH 5 by turbidimetric analysis. In kind it is protein assay.
In data set [6] the target is T1, Hyaluronidase (Bos taurus). In words: Inhibition of bovine testes hyaluronidase at 200 uM after 30 mins at pH 5 by turbidimetric analysis. It is filed as protein assay.
The target in data set [7] is T1, Hyaluronidase (Bos taurus). In words: Inhibition of bovine testes hyaluronidase at 150 uM after 30 mins at pH 5 by turbidimetric analysis. In kind it is protein assay.
Data set [8] concerns the target T1, Hyaluronidase (Bos taurus). Nature of the data set: Inhibition of bovine testes hyaluronidase at 180 uM after 30 mins at pH 5 by turbidimetric analysis. It is filed as protein assay.
The test system of data set [9] is Streptococcus agalactiae. Nature of the data set: Inhibition of Streptococcus agalactiae 4755 hyaluronidase at 2000 uM after 3 hrs at pH 7.4 by turbidimetric analysis. The method in brief: (§1)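 Same turbidimetric hyaluronan-lyase assay at pH 7.4 (citrate–phosphate/NaCl): SagHyal4755 2.9 ng, hyaluronan (2 mg/ml stock), BSA, 3.8% DMSO final, 3 h at 37 °C. CTAB (2.5%, in 0.5 M NaOH) precipitation, 20 min at 25 °C, A600. Activity scaled between no-inhibitor and no-enzyme samples.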

The nature of data set [10]: Inhibition of Streptococcus agalactiae 4755 hyaluronidase at pH 5.0 after 30 mins by turbidimetric analysis. In a few lines:
(§2)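 SagHyal4755 (2.9 ng) with BSA and hyaluronan (2 mg/ml stock) in citrate–phosphate/NaCl buffer pH 5.0, 3.8% DMSO final, 30 min at 37 °C. Stopped by alkaline 2.5% CTAB, then 20 min at 25 °C. Residual-substrate turbidity read at 600 nm; no-inhibitor sample = 100%, no-enzyme sample = 0% activity. Enzyme-free compound controls were run.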

Data set [11] deals with T1, Hyaluronidase (Bos taurus). Nature of the data set: Inhibition of bovine testes hyaluronidase at 2000 uM after 30 mins at pH 5 by turbidimetric analysis. It is filed as protein assay.
The target of data set [12] is T1, Hyaluronidase (Bos taurus). In words: Inhibition of bovine testes hyaluronidase at 80 uM after 30 mins at pH 5 by turbidimetric analysis. It is filed as protein assay.
The target of data set [13] is T1, Hyaluronidase (Bos taurus). Nature of the data set: Inhibition of bovine testes hyaluronidase at 400 uM after 30 mins at pH 5 by turbidimetric analysis. In kind it is protein assay.
Data set [14] addresses T1, Hyaluronidase (Bos taurus). In words: Inhibition of bovine testes hyaluronidase at 170 uM after 30 mins at pH 5 by turbidimetric analysis. In kind it is protein assay.
Data set [15] has as its target T1, Hyaluronidase (Bos taurus). Nature of the data set: Inhibition of bovine testes hyaluronidase at 380 uM after 30 mins at pH 5 by turbidimetric analysis. In kind it is protein assay.
In data set [16] the target is T1, Hyaluronidase (Bos taurus). Nature of the data set: Inhibition of bovine testes hyaluronidase at 3800 uM after 30 mins at pH 5 by turbidimetric analysis. In kind it is protein assay.
Data set [17] has as its target T1, Hyaluronidase (Bos taurus). Nature of the data set: Inhibition of bovine testes hyaluronidase at 190 uM after 30 mins at pH 5 by turbidimetric analysis. In kind it is protein assay.
Data set [18] addresses T1, Hyaluronidase (Bos taurus). Nature of the data set: Inhibition of bovine testes hyaluronidase at 100 uM after 30 mins at pH 5 by turbidimetric analysis. It is filed as protein assay.
For data set [19], the target named is T1, Hyaluronidase (Bos taurus). In words: Inhibition of bovine testes hyaluronidase at 63 uM after 30 mins at pH 5 by turbidimetric analysis. It is filed as protein assay.
The subject of data set [20] is Streptococcus agalactiae. Nature of the data set: Inhibition of Streptococcus agalactiae 4755 hyaluronidase at 2000 uM after 30 mins at pH 5.0 by turbidimetric analysis. The method in brief:
as §2

A short description of data set [21]: Inhibition of Streptococcus agalactiae 4755 hyaluronidase at pH 7.4 after 3 hrs by turbidimetric analysis. The method in brief:
as §1

A short description of data set [22]: Aqueous solubility of the compound in water. It is filed as physicochemical. The method in brief: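 Turbidity at 600 nm of test compound in DMSO added to citrate–phosphate buffer (pH 5 and pH 7.4), water and BSA (0.2 mg/ml stock), at various concentrations, read against a water reference. Enzyme testing used only concentrations showing no turbidity.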
In data set [23] the test system is Streptococcus agalactiae. In words: Inhibition of Streptococcus agalactiae 4755 hyaluronidase at 63 uM after 30 mins at pH 5.0 by turbidimetric analysis. In a few lines: as §2
Data set [24] has as its system Streptococcus agalactiae. In words: Inhibition of Streptococcus agalactiae 4755 hyaluronidase at 80 uM after 30 mins at pH 5.0 by turbidimetric analysis. The method in brief: as §2
Data set [25] deals with Streptococcus agalactiae. In words: Inhibition of Streptococcus agalactiae 4755 hyaluronidase at 200 uM after 3 hrs at pH 7.4 by turbidimetric analysis. The method in brief: as §1
Data set [26] relates to Streptococcus agalactiae. In words: Inhibition of Streptococcus agalactiae 4755 hyaluronidase at 300 uM after 3 hrs at pH 7.4 by turbidimetric analysis. The method in brief: as §1
Data set [27] has as its system Streptococcus agalactiae. Nature of the data set: Inhibition of Streptococcus agalactiae 4755 hyaluronidase at 150 uM after 30 mins at pH 5.0 by turbidimetric analysis. In a few lines: as §2
The test system of data set [28] is Streptococcus agalactiae. In words: Inhibition of Streptococcus agalactiae 4755 hyaluronidase at 1000 uM after 3 hrs at pH 7.4 by turbidimetric analysis. The method in brief: as §1
Data set [29] relates to Streptococcus agalactiae. In words: Inhibition of Streptococcus agalactiae 4755 hyaluronidase at 400 uM after 30 mins at pH 5.0 by turbidimetric analysis. In a few lines:
as §2

For data set [30], the system named is Streptococcus agalactiae. Nature of the data set: Inhibition of Streptococcus agalactiae 4755 hyaluronidase at 4200 uM after 30 mins at pH 5.0 by turbidimetric analysis. The method in brief:
as §2

In data set [31] the test system is Streptococcus agalactiae. In words: Inhibition of Streptococcus agalactiae 4755 hyaluronidase at 4200 uM after 3 hrs at pH 7.4 by turbidimetric analysis. In a few lines: as §1

pIC50: −log10 of the molar value. Values after ≈ are worked out from the molar mass of the structure shown. Active and inactive are the calls of the source. No cut-off for these calls is given here.

T1 sequence (Q5E985 whole entry, looked up): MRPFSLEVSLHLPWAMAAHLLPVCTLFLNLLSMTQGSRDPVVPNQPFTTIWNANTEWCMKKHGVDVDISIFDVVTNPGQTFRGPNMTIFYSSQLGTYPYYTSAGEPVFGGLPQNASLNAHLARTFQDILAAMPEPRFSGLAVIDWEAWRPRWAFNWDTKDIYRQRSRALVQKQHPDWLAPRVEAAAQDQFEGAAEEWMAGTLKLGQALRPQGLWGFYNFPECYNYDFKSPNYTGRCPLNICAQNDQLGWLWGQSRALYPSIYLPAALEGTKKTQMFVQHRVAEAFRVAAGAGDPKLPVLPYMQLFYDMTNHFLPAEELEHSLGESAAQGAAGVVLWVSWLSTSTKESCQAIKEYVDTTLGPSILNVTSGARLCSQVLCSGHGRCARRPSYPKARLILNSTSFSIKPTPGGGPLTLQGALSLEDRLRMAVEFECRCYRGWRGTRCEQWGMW
T1 sequence (Q8SQG8 whole entry, looked up): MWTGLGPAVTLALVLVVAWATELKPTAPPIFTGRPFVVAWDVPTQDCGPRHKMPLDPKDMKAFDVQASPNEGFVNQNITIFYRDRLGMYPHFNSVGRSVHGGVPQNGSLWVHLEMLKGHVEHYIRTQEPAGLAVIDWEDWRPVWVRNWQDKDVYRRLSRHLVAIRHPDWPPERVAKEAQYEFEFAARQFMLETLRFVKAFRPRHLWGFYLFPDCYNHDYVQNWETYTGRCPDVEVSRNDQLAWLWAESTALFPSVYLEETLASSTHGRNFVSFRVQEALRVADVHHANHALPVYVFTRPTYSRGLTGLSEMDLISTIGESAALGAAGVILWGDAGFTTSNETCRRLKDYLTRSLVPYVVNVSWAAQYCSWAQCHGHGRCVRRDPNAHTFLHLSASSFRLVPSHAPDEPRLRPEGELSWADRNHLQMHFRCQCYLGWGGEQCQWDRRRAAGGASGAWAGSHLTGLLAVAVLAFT

By pIC50 is commonly meant the negative decadic logarithm of the IC50, by convention in mol/L. The low end stands for a large IC50, the high end for a small IC50. Turning to `CC1(C)[C@@H](O)CC[C@]2(C)[C@H]3C(=O)C=C4[C@@H]5C[C@@](C)(C(=O)O)CC[C@]5(C)CC[C@@]4(C)[C@]3(C)CC[C@@H]12` [ENOXOLONE], the pIC50 in [1] was 4.22.

As a reminder, the inhibition is the percentage by which the read-out fell short of the control. For `COC(=O)c1ccc2oc(=S)[nH]c2c1`, the inhibition result in [2], in data set [3], in [4], in [5], in data set [6] and in [7] was “inactive” each time. For the same molecule, the inhibition entry in data set [8], in data set [11], in [12], in [13], in [14] and in data set [15] was “inactive” throughout. For the same molecule, the inhibition result in data set [16], in data set [17], in [18] and in data set [19] was “inactive” in each case. This molecule also came in with an inhibition in the data set with Streptococcus agalactiae [9] of 27%. In addition, the negative-log IC50 (pIC50) in data set [10] was 2.89.

One may read the solubility as the concentration that dissolves in the medium under given conditions. In the case of `CC(=O)n1c(=O)oc2ccccc21`, the inhibition entry (in data set [2]; in [3]; in data set [4]; in the data set with Streptococcus agalactiae [20]; in [5]; in data set [6]) was “inactive” throughout. The inhibition entry in data set [7], in data set [8], in data set [11], in [12], in data set [13] and in data set [14] was “inactive” each time. Further, the inhibition result in data set [15], in data set [16], in data set [17], in data set [18] and in [19] was “inactive” each time. The molecule also showed a pIC50 in data set [21] of 2.83. Also, in [22], the solubility came out at 2000 µM (≈ 354 µg/mL).

Take `CCCCCCCCCCCCCCCC(=O)n1c(=S)oc2ccccc21`: the inhibition entry in data set [2], in [3], in [4], in data set [5], in [6] and in data set [7] was “inactive” each time. The inhibition entry in data set [8], in data set [11], in data set [12], in data set [13], in data set [14] and in data set [15] was “inactive” each time. Also, the inhibition entry in data set [16], in data set [17], in [18] and in data set [19] was “inactive” each time. This molecule had a pIC50 in data set [21] of 4.77. For the same molecule, the solubility in data set [22] stood at 63 µM (≈ 24.5 µg/mL). In the data set on Streptococcus agalactiae [23], the inhibition was determined as 23%.

As to `O=C(/C=C/c1ccccc1)n1c(=S)oc2ccccc21`, the inhibition result in data set [2], in [3], in data set [4], in [5], in data set [6] and in data set [7] was “inactive” throughout. The inhibition result in data set [8], in data set [11], in data set [12], in data set [13], in [14] and in data set [15] was “inactive” in each case. In addition, the inhibition entry in data set [16], in [17], in [18] and in data set [19] was “inactive” in each case. In addition, the inhibition with Streptococcus agalactiae [24] is 9%; in the data set on Streptococcus agalactiae [25], 36%. This molecule also came in with a solubility in [22] of 80 µM (≈ 22.5 µg/mL).

For the molecule `CCCCCC(=O)n1c(=O)oc2ccccc21`, the inhibition entry in [2], in data set [3], in data set [4], in data set [5], in data set [6] and in [7] was “inactive” each time. The inhibition entry (in [8]; in data set [11]; in data set [12]; in [13]; with Streptococcus agalactiae [26]; in [14]) was “inactive” throughout. In addition, the inhibition entry (in data set [15]; in [16]; in data set [17]; in data set [18]; in data set [19]; with Streptococcus agalactiae [27]) was “inactive” each time. Besides, the solubility in [22] turned out to be 150 µM (≈ 35 µg/mL).

With `CCn1c(=S)oc2ccccc21`, the inhibition entry in [2], in [3], in data set [4], in data set [5], in data set [6] and in data set [7] was “inactive” in each case. For the same molecule, the inhibition result in data set [8], in data set [11], in data set [12], in data set [13], in [14] and in data set [15] was “inactive” each time. In addition, the inhibition result in data set [16], in data set [17], in data set [18] and in data set [19] was “inactive” throughout. The inhibition stood at 17% with Streptococcus agalactiae [28] and 46% in the data set on Streptococcus agalactiae [29]. Also, the concentration in solution in [22] (solubility) was 400 µM (≈ 71.7 µg/mL).

In the case of `CCn1c(S)nc2ccccc21`, the inhibition entry in data set [2], in [3], in [4], in data set [5], in [6] and in data set [7] was “inactive” throughout. For the same molecule, the inhibition entry in data set [8], in [11], in data set [12], in data set [13], in data set [14] and in data set [15] was “inactive” throughout. The inhibition result in data set [16], in data set [17], in data set [18] and in data set [19] was “inactive” each time. Moreover, the figures for the inhibition in the data set with Streptococcus agalactiae [30] and in the data set with Streptococcus agalactiae [31] were 19% and 28%, respectively. Moreover, in data set [22], the concentration in solution (solubility) was 4200 µM (≈ 749 µg/mL).
